Where “and” joins values, the source holds several entries; their conditions need not be identical. Identical values can stand only once.
Legend:
Fibroblast = assay: Multiplex assay against human fibroblast; type: toxicity, cell-based
Summary of the method: (§1)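 Cells stained live at seeding with Hoechst33342, BioTracker Green Microtubule Cytoskeleton Dye, MitoTracker Red and Annexin V Alexa Fluor 680 were imaged on a CQ1 microscope at 37°C and 5% CO2 after compound addition. Their classification by CellPathfinder machine-learning gating ran from Hoechst high-intensity objects versus normal cells, to healthy, pyknosed or fragmented nuclei among normal cells, to mitotic or apoptotic among pyknosed cells. Tubulin, mitochondrial-mass and membrane-permeability phenotypes are per cents of healthy-nucleus cells.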

HEK-293T = assay: Multiplex assay against HEK293T; type: toxicity, cell-based; conditions: human; summary of the method: as §1
[1] = 24 h, 10 µM, compound concentration 10 uM
[2] = 48 h, 1 µM, compound concentration 1 uM
[3] = 48 h, 10 µM, compound concentration 10 uM
[4] = 12 h, 1 µM, compound concentration 1 uM
[5] = 12 h, 10 µM, compound concentration 10 uM
[6] = 24 h, 1 µM, compound concentration 1 uM

SMILES: Cc1ccc(/C(=C\CN2CCCC2)c2ccccn2)cc1 [TRIPROLIDINE]
- Population Apoptotic (%) (Fibroblast; [1]): 47% and 58%
- Population Fragmented Nuclei (%) (Fibroblast; [1]): 15% and 29%
- Population Healthy Nuclei (%) (Fibroblast; [1]): 68% and 52%
- Population Hoechst High Intensity Objects (%) (Fibroblast; [1]): 4% and 2%
- Population Membrane Permeable-Phenotype (%) (Fibroblast; [1]): 0% and 6%
- Population Mitochondria Different-Phenotype (%) (Fibroblast; [1]): 3% and 12%
- Population Mitotic Cells (%) (Fibroblast; [1]): 52% and 41%
- Population Normal (%) (Fibroblast; [1]): 95% and 97%
- Population Pyknosed Nuclei (%) (Fibroblast; [1]): 15% and 17%
- Population Tubulin-Different-Phenotype (%) (Fibroblast; [1]): 41% and 62%
- Total Cell Count (Fibroblast; [1]): 142 and 141
- Population Apoptotic (%) (Fibroblast; [2]): 54% and 52%
- Population Fragmented Nuclei (%) (Fibroblast; [2]): 26% and 29%
- Population Healthy Nuclei (%) (Fibroblast; [2]): 65% and 48%
- Population Hoechst High Intensity Objects (%) (Fibroblast; [2]): 3% and 7%
- Population Membrane Permeable-Phenotype (%) (Fibroblast; [2]): 1% and 7%
- Population Mitochondria Different-Phenotype (%) (Fibroblast; [2]): 2% and 10%
- Population Mitotic Cells (%) (Fibroblast; [2]): 45% and 48%
- Population Normal (%) (Fibroblast; [2]): 96% and 92%
- Population Pyknosed Nuclei (%) (Fibroblast; [2]): 8% and 21%
- Population Tubulin-Different-Phenotype (%) (Fibroblast; [2]): 31% and 57%
- Total Cell Count (Fibroblast; [2]): 135 and 124
- Population Apoptotic (%) (Fibroblast; [3]): 38% and 42%
- Population Fragmented Nuclei (%) (Fibroblast; [3]): 20% and 32%
- Population Healthy Nuclei (%) (Fibroblast; [3]): 69% and 56%
- Population Hoechst High Intensity Objects (%) (Fibroblast; [3]): 7% and 5%
- Population Membrane Permeable-Phenotype (%) (Fibroblast; [3]): 1% and 5%
- Population Mitochondria Different-Phenotype (%) (Fibroblast; [3]): 6% and 9%
- Population Mitotic Cells (%) (Fibroblast; [3]): 61% and 57%
- Population Normal (%) (Fibroblast; [3]): 92% and 94%
- Population Pyknosed Nuclei (%) (Fibroblast; [3]): 9% and 10%
- Population Tubulin-Different-Phenotype (%) (Fibroblast; [3]): 35% and 54%
- Total Cell Count (Fibroblast; [3]): 142 and 140
- Population Apoptotic (%) (HEK-293T; [4]): 34% and 50%
- Population Fragmented Nuclei (%) (HEK-293T; [4]): 6% and 3%
- Population Healthy Nuclei (%) (HEK-293T; [4]): 83% and 84%
- Population Hoechst High Intensity Objects (%) (HEK-293T; [4]): 7% and 5%
- Population Membrane Permeable-Phenotype (%) (HEK-293T; [4]): 0%
- Population Mitochondria Different-Phenotype (%) (HEK-293T; [4]): 45% and 55%
- Population Mitotic Cells (%) (HEK-293T; [4]): 65% and 50%
- Population Normal (%) (HEK-293T; [4]): 92% and 94%
- Population Pyknosed Nuclei (%) (HEK-293T; [4]): 9% and 11%
- Population Tubulin-Different-Phenotype (%) (HEK-293T; [4]): 24% and 17%
- Total Cell Count (HEK-293T; [4]): 424 and 446
- Population Apoptotic (%) (HEK-293T; [5]): 44%
- Population Fragmented Nuclei (%) (HEK-293T; [5]): 10% and 6%
- Population Healthy Nuclei (%) (HEK-293T; [5]): 72% and 77%
- Population Hoechst High Intensity Objects (%) (HEK-293T; [5]): 15% and 8%
- Population Membrane Permeable-Phenotype (%) (HEK-293T; [5]): 0%
- Population Mitochondria Different-Phenotype (%) (HEK-293T; [5]): 67% and 74%
- Population Mitotic Cells (%) (HEK-293T; [5]): 56%
- Population Normal (%) (HEK-293T; [5]): 84% and 91%
- Population Pyknosed Nuclei (%) (HEK-293T; [5]): 16% and 15%
- Population Tubulin-Different-Phenotype (%) (HEK-293T; [5]): 53% and 45%
- Total Cell Count (HEK-293T; [5]): 368 and 344
- Population Apoptotic (%) (HEK-293T; [6]): 30%
- Population Fragmented Nuclei (%) (HEK-293T; [6]): 10% and 9%
- Population Healthy Nuclei (%) (HEK-293T; [6]): 78% and 82%
- Population Hoechst High Intensity Objects (%) (HEK-293T; [6]): 3% and 7%
- Population Membrane Permeable-Phenotype (%) (HEK-293T; [6]): 0%
- Population Mitochondria Different-Phenotype (%) (HEK-293T; [6]): 27% and 34%
- Population Mitotic Cells (%) (HEK-293T; [6]): 70% and 69%
- Population Normal (%) (HEK-293T; [6]): 96% and 92%
- Population Pyknosed Nuclei (%) (HEK-293T; [6]): 10% and 7%
- Population Tubulin-Different-Phenotype (%) (HEK-293T; [6]): 18% and 9%
- Total Cell Count (HEK-293T; [6]): 574 and 541
- Population Apoptotic (%) (HEK-293T; [1]): 36% and 27%
- Population Fragmented Nuclei (%) (HEK-293T; [1]): 8% and 9%
- Population Healthy Nuclei (%) (HEK-293T; [1]): 78% and 80%
- Population Hoechst High Intensity Objects (%) (HEK-293T; [1]): 9% and 4%
- Population Membrane Permeable-Phenotype (%) (HEK-293T; [1]): 0%
- Population Mitochondria Different-Phenotype (%) (HEK-293T; [1]): 55% and 54%
- Population Mitotic Cells (%) (HEK-293T; [1]): 63% and 72%
- Population Normal (%) (HEK-293T; [1]): 90% and 95%
- Population Pyknosed Nuclei (%) (HEK-293T; [1]): 13% and 10%
- Population Tubulin-Different-Phenotype (%) (HEK-293T; [1]): 43% and 26%
- Total Cell Count (HEK-293T; [1]): 490 and 464
- Population Apoptotic (%) (HEK-293T; [2]): 16% and 37%
- Population Fragmented Nuclei (%) (HEK-293T; [2]): 14% and 10%
- Population Healthy Nuclei (%) (HEK-293T; [2]): 79% and 84%
- Population Hoechst High Intensity Objects (%) (HEK-293T; [2]): 1% and 3%
- Population Membrane Permeable-Phenotype (%) (HEK-293T; [2]): 2% and 1%
- Population Mitochondria Different-Phenotype (%) (HEK-293T; [2]): 17% and 13%
- Population Mitotic Cells (%) (HEK-293T; [2]): 83% and 62%
- Population Normal (%) (HEK-293T; [2]): 98% and 96%
- Population Pyknosed Nuclei (%) (HEK-293T; [2]): 6% and 4%
- Population Tubulin-Different-Phenotype (%) (HEK-293T; [2]): 11% and 6%
- Total Cell Count (HEK-293T; [2]): 950 and 837
- Population Apoptotic (%) (HEK-293T; [3]): 43% and 33%
- Population Fragmented Nuclei (%) (HEK-293T; [3]): 16% and 13%
- Population Healthy Nuclei (%) (HEK-293T; [3]): 74% and 78%
- Population Hoechst High Intensity Objects (%) (HEK-293T; [3]): 6% and 4%
- Population Membrane Permeable-Phenotype (%) (HEK-293T; [3]): 0% and 1%
- Population Mitochondria Different-Phenotype (%) (HEK-293T; [3]): 46% and 43%
- Population Mitotic Cells (%) (HEK-293T; [3]): 56% and 66%
- Population Normal (%) (HEK-293T; [3]): 93% and 95%
- Population Pyknosed Nuclei (%) (HEK-293T; [3]): 9% and 7%
- Population Tubulin-Different-Phenotype (%) (HEK-293T; [3]): 29% and 25%
- Total Cell Count (HEK-293T; [3]): 674 and 644

From ChEMBL document CHEMBL5724801, “EUbOPEN Chemogenomics Library - Multiplex” (2024)
